14-3-3 Bad PPI: disrupts binding of bovine 14-3-3 zeta to phospho-Bad peptide | AID 781 | 0.71% of 220,000 active | TR-FRET 14-3-3zeta/Dy647-pBad peptide displacement, 1 h | inhibition, % at 21.7 µM | P63103;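 active = inhibition above about 70%, limit read from the data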;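 note: 0% = full 14-3-3 plus peptide FRET controls and 100% = background without 14-3-3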
Target sequence (P63103 whole entry, looked up): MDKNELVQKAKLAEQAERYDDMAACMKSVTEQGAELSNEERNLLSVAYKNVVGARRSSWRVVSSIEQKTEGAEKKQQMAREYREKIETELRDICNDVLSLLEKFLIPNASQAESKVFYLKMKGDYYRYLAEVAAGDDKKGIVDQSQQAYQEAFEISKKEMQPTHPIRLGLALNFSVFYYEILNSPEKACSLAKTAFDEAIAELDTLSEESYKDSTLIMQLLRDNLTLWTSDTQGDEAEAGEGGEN
p47phox inh: inhibitors of human p47phox binding | 0.53% of 220,000 active | P14598 | inhibition, % at 24.7 µM | p47phox/p22phox peptide binding, fluorescence polarization, 2 h | AID 1274;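 active = inhibition above about 30%, limit read from the data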;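 note: 0% = p47phox with labelled peptide and 100% = labelled peptide alone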
Target sequence (P14598 whole entry, looked up): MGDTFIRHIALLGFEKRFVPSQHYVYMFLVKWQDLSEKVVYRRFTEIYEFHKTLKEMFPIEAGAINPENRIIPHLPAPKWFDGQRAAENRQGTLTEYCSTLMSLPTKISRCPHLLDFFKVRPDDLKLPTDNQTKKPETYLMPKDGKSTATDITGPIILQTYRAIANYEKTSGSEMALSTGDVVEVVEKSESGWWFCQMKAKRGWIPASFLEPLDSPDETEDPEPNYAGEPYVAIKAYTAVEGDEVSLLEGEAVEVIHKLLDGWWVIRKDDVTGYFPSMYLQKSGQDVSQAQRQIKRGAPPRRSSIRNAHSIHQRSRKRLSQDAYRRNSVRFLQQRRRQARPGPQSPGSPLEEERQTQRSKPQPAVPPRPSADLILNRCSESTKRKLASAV
ROMK mod: human ROMK K+ channel modulation, primary screen | AID 1918 | Tet-inducible ROMK, thallium flux fluorescence; actives lie on both sides | B-score at 10 µM | 2% of 130,000 active;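 active = signal ratio slope over the read window, or its plate-corrected B-score, at least 3 SD from the plate mean, either direction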;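 note: B-score of the F/F0 ratio slope over 7 to 12 s after thallium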
Cl transport mod: modulators of human KCC2 chloride dependent transport; KCC2 cells, thallium flux FluoZin-2 fluorescence; B-score of Tl+ flux slope (higher = more flux/activation; lower = inhibition) at 10 µM; 2.2% of 190,000 active; AID 1456;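 active = thallium flux slope and its plate-corrected score both differing from the plate sample mean at a set confidence after two filtering rounds, in either direction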;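 note: slope of fluorescence scaled to starting intensity during 10 to 20 s after thallium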
RBBP9 inhibitor: human RBBP9 hydrolase inhibition; inhibition, % at 7.94 µM; recombinant RBBP9, FP-Rh probe fluorescence polarization; 0.2% of 220,000 active; O75884;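 active = inhibition above the campaign mean of all tested compounds plus 3 SD, cut at about 14% in these data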;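 note: plate controls were DMSO wells with RBBP9 for no effect and wells lacking RBBP9 protein for full effect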
Target sequence (O75884 whole entry, looked up): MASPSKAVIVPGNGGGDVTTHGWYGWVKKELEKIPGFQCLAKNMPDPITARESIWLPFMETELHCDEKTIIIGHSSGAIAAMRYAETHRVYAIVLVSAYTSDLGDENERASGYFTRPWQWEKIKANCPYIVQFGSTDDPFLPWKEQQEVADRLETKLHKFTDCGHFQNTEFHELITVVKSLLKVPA
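System: RBBP9 protein / Quantity: 2.5 µM RBBP9 dispensing solution, before mixing / Also added: Serine-hydrolase probe FP-Rh, 375 nM pre-mixing / Dosing: 7.94 µM single dose, 0.794% DMSO / Timing: enzyme-compound preincubation 30 min, then probe labeling 45 min, 25 °C / Signal: FP readout at 525/598 nm / Controls: DMSO-treated enzyme wells and wells lacking RBBP9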
WT yeast gro inh: growth inhibition of WT yeast, mitochondrial fusion screen. mitochondrial fusion phenotypic screen, WT strain. inhibition, % at 10 µM. 2.1% of 190,000 active; in the data active = inhibition above about 58%; tested in S. cerevisiae
KCC2 secondary: confirmation of human KCC2 transport modulators; HEK293-KCC2, thallium flux, FluoZin2 fluorescence; active compounds read high; 15% of 3,700 active; normalised thallium flux (F/F0 slope) at 10 µM; shares compounds with Cl transport mod;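 active = thallium flux slope above the same plate's solvent-only control mean plus 3 SD; inconclusive = the two replicate wells disagree; inactive = no significant difference from solvent-only control wells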
KCC2 bumet counter: bumetanide-insensitive thallium flux in KCC2 cells with ouabain, counter-screen | shares compounds with Cl transport mod | HEK293-KCC2 + bumetanide/ouabain, thallium flux FluoZin2; active compounds read high | normalized thallium flux at 10 µM | 49% of 3,700 active | AID 1714;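 active = thallium entry rate above the same plate's blocked-transporter control wells by more than 3 SD; inconclusive = the two repeat wells disagree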;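 note: raw slope of fluorescence over initial fluorescence between 10 and 20 s after thallium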
KCC2 secondary2: confirmation of human KCC2 transport modulators | HEK293-KCC2, thallium flux FluoZin2 fluorescence; actives lie on both sides; F/F0 rise rate, 10–20 s post-thallium | shares compounds with Cl transport mod | 23% of 3,700 active | normalized thallium flux at 10 µM;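 active = thallium flux slope more than 3 SD above or below the plate's solvent-only control mean, mostly below; inconclusive = the two repeat wells disagreed; inactive = no significant shift from solvent-only controls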;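 note: raw slope with 0.1% DMSO as baseline and bumetanide as block control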
HEK293 Tl flux: parental HEK flux effect, counter-screen; shares compounds with Cl transport mod; HEK293 parental cells, thallium flux FluoZin2, ouabain; baseline-ratio fluorescence slope, 10–20 s after thallium; thallium flux rate (normalised fluorescence) at 10 µM; 46% of 3,700 active; AID 1716;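 active = thallium flux rate significantly above the same plate's solvent-only control wells, beyond their mean plus 3 SD; inconclusive = the two replicate wells gave conflicting results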
KCC2 retest ouab: modulates human KCC2 on retest with ouabain | shares compounds with Cl transport mod | HEK293-KCC2, thallium flux FluoZin2 fluorescence; bidirectional: low = inhibitor, high = activator | raw Tl+ flux slope (below DMSO = inhibition, above = activation) at 10 µM | 48% of 3,700 active | AID 1717;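 active = thallium flux slope beyond 3 SD from same-plate DMSO control mean in most replicates, usually higher, sometimes lower; inconclusive = repeat tests gave conflicting results; inactive = no significant difference from controls in most replicates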;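 note: slope of initial-normalized fluorescence between seconds 10 and 20 after thallium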
HEK293 Tl flux2: parental HEK flux effect, counter-screen 2 | shares compounds with Cl transport mod | HEK293 parental, thallium flux FluoZin-2 fluorescence slope | thallium flux slope at 10 µM | 33% of 3,700 active | AID 1718;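 active = thallium flux slope above the same plate's solvent-control mean plus 3 SD in both duplicate wells; inconclusive = duplicate wells that disagreed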;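 note: run without ouabain in cells lacking the KCC2 cotransporter; slope of fluorescence scaled to its starting value between 10 and 20 s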
* marks the source's active call; other numbers are inactive results; i = inactive; ? = inconclusive; . = not tested or not shown. The list is not random: actives were taken first. Their share in the collection is about 5.8%.

SMILES | 14-3-3 Bad PPI | p47phox inh | ROMK mod | Cl transport mod | RBBP9 inhibitor | WT yeast gro inh | KCC2 secondary | KCC2 bumet counter | KCC2 secondary2 | HEK293 Tl flux | KCC2 retest ouab | HEK293 Tl flux2
CCOC(=O)c1c(C)nc(C)c(C(=O)OCC)c1-c1ccccc1 | 11 | -12 | -2.2 | -1 | -2 | -9 | 0.0098 | 0.0053 | 0.032 | 0.0061 | 0.021 | 0.0097
Cc1ccc(NC(=O)N[C@H](C(=O)O)C(C)C)c(C)c1 | 3 | 0 | -0.0029 | 0.33 | -11 | . | . | . | . | . | . | .
C=C(C)Cn1c(=S)[nH]c2ccccc2c1=O | 3 | -9 | -0.5 | 25* | -2 | -13 | 0.014* | 0.074* | 0.031 | 0.024* | 0.049* | 0.014*
CC1Cc2ccccc2N1C(=O)CN(C)S(=O)(=O)c1cccc2cccnc12 (stereo not drawn) | -3 | -12 | . | . | -9 | 0 | 0.0056 | 0.0055 | 0.023* | 0.0072 | ? | 0.01
CN(C)S(=O)(=O)Oc1cccc(C(=O)Nc2ccccc2Cl)c1 | -3 | 5 | . | -0.17 | -2 | 30 | . | . | . | . | . | .
CCOc1ccc(N(CC(=O)NN=C2CCCC2)S(C)(=O)=O)cc1 | -5 | 5 | 0.41 | 0.52 | -4 | 7 | . | . | . | . | . | .
Cc1ccc(Cn2nnc3c(=O)n(CC(=O)N4CCN(c5ccccc5)CC4)cnc32)cc1 | -7 | -4 | -2 | -3.2* | -9 | -14 | 0.0075 | 0.0059 | 0.031 | 0.0064 | ? | 0.0095
O=c1cc(-c2ccccc2)nc(SCc2ccc(F)cc2)[nH]1 | 11 | -8 | 0.38 | 3.9* | -13 | -1 | 0.0065 | 0.0048 | 0.027 | 0.0075 | 0.018 | 0.0099
CCn1c(NC(=O)c2cccs2)nc2ccccc21 | 7 | -6 | . | 27* | -8 | 17 | 0.0075 | 0.03* | 0.036 | 0.019* | ? | 0.021*
CCOC(=O)N1CCN(C(=O)c2ccc3c(=O)n(Cc4ccccc4)c(=S)[nH]c3c2)CC1 | -6 | -13 | -0.15 | 4.6* | -6 | -6 | 0.0092 | 0.026* | 0.029 | 0.012* | 0.028* | 0.011*
COc1ccc(C(=O)On2c(-c3ccc(Br)cc3)nc3ccccc3c2=O)cc1 | -23 | -12 | 0.49 | 5.8* | -3 | 24 | 0.0062 | ? | 0.039* | 0.012* | ? | 0.022*
Cc1cc(C)n(C(=O)/C(C#N)=C/N(C)C)n1 | -3 | -1 | . | 0.023 | -4 | -13 | . | . | . | . | . | .
O=C(NCc1ccc2c3c(cccc13)C(=O)N2)c1cccs1 | 15 | -3 | -0.33 | 0.11 | -11 | . | . | . | . | . | . | .
CCN(CCCNC(=O)CN(C)S(=O)(=O)c1cccc2nsnc12)c1ccccc1 | -2 | -2 | -0.28 | . | -3 | 3 | 0.0059 | 0.0043 | ? | 0.0074 | 0.016 | 0.0097
O=c1oc2ccccc2c(Nc2ccc3ccccc3c2)c1[N+](=O)[O-] | 64 | -40 | . | -3.8* | -1 | -10 | 0.0091 | 0.0072 | 0.031 | 0.0042 | 0.015* | 0.011
C/C(CC(=O)Nc1cccc(C(F)(F)F)c1)=N\NC(=O)C1CCCCC1 | -11 | 0 | -0.56 | 0.2 | -8 | -14 | . | . | . | . | . | .
CC(C)Cn1c(=S)[nH]c2ccccc2c1=O | -12 | -7 | 0.46 | 64* | 2 | 5 | 0.0099* | 0.12* | 0.086* | 0.086* | 0.092* | 0.085*
O=C(Nc1cccc(Cl)c1)N1CCN(c2ncccn2)CC1 | 0 | 0 | . | 0.0059 | -4 | -4 | . | . | . | . | . | .
COc1cc2nc(=S)n3[nH]c(COc4ccccc4C)nc3c2cc1OC | 13 | -15 | . | -9.2* | -3 | 3 | 0.0088 | 0.0059 | 0.029 | 0.0061* | 0.01* | ?
CCC(C)NC(=O)NCc1ccccc1F (stereo not drawn) | 0 | 7 | -0.032 | 0.95 | -2 | -3 | . | . | . | . | . | .
O=C(NNC(=S)NC(=O)C12CC3CC(CC(C3)C1)C2)c1ccncc1 | 0 | -2 | . | . | 0 | 80* | 0.017* | 0.038* | 0.036 | 0.02* | 0.029 | 0.013*
Cc1cc(C)c2[nH]c(=O)c(CN(Cc3cccnc3)C(=S)NCCCN(C)C)cc2c1 | -10 | -8 | -1.2 | 0.0093 | -5 | -21 | . | . | . | . | . | .
Cc1ccc(O)c(N=Cc2cc(Cc3ccccc3)cc([N+](=O)[O-])c2O)c1 | 36 | -13 | 0.0036 | -3.8* | -9 | 3 | 0.0067 | ? | 0.032 | 0.0035 | 0.014* | ?
Cc1cc(NCCCN2CCOCC2)n2ncc(-c3ccc(Cl)cc3)c2n1 | 0 | -10 | . | 0.58 | 0 | 29 | . | . | . | . | . | .
CC(C)NC(=O)NC(=O)COC(=O)C1(C)CC1(Cl)Cl (stereo not drawn) | -2 | -3 | 0.089 | 0.59 | 2 | -16 | . | . | . | . | . | .
SMILES | 14-3-3 Bad PPI | p47phox inh | ROMK mod | Cl transport mod | RBBP9 inhibitor | WT yeast gro inh | KCC2 secondary | KCC2 bumet counter | KCC2 secondary2 | HEK293 Tl flux | KCC2 retest ouab | HEK293 Tl flux2
Nc1c2c(nc3ccccc13)CCCC2 | 3 | -1 | . | -3.8 | -4 | -1 | . | . | . | . | . | .
CC(C)S(=O)(=O)c1cnc(N2CCOCC2)nc1N | -3 | 4 | . | -0.39 | -10 | . | . | . | . | . | . | .
COc1ccc(-c2csc(NC(=O)Cc3cccc4ccccc34)c2C(=O)O)cc1 | -10 | -16 | 0.58 | -4.1* | -1 | 2 | 0.0078 | 0.0051 | 0.028 | 0.0084 | 0.017 | 0.011
Cc1ccc2nc(N3CC(=O)Nc4ccccc43)nc(-c3ccccc3)c2c1 | 1 | -13 | -0.56 | -0.35 | -2 | 11 | . | . | . | . | . | .
CCc1nnc(NC(=O)CSc2nnc(Cc3ccccc3)o2)s1 | 0 | 9 | -0.15 | . | 6 | 8 | 0.0072 | 0.007 | 0.027 | 0.0063 | ? | 0.0098
O=CN1CCN(C(=O)CN2C(=O)c3ccccc3C2=O)CC1 | -6 | -14 | -0.44 | 6.3* | 4 | 1 | 0.0059 | ? | 0.027 | 0.0081 | 0.018 | 0.01
COc1ccc(CNc2oc(-c3cccc4ccccc34)nc2C#N)cc1 | 14 | -16 | . | -0.51 | -5 | 12 | . | . | . | . | . | .
CCOC(=O)C1CCN(C(=O)C(C)c2ccc([N+](=O)[O-])cc2)CC1 (stereo not drawn) | -1 | -2 | -0.57 | 0.57 | -11 | -4 | . | . | . | . | . | .
CS(=O)(=O)N(CC(=O)N1CCN(c2ccc(F)cc2)CC1)c1ccc(F)c(Cl)c1 | -2 | -7 | -0.056 | -4.4* | 3 | 6 | ? | 0.0068 | 0.028* | 0.0075 | 0.016* | 0.011

Screening data as filed in PubChem BioAssay.
